Results on 2 compounds are retold here after ChEMBL document CHEMBL2062386, “Discovery of LFF571: an investigational agent for Clostridium difficile infection” (J Med Chem, 2012).

A word on the MIC: it is the smallest concentration in the dilution series that meets the test's criterion for growth inhibition. Low readings indicate a more susceptible organism, high ones a less susceptible organism. By Kd is commonly meant the constant that tells how readily two partners part at equilibrium. Read a low Kd as tighter binding. The term bioavailability denotes the share of a dose that reaches the circulation, judged against a reference dose that is usually intravenous. The low end stands for poor availability, the high end for good availability. The term ED50 denotes the dose at which the effect has come halfway, by size or by number of responders. Broadly, the inhibition is the relative decrease from the control value, in per cent. Read a high inhibition as strong suppression. Usually IC50 stands for the concentration needed to halve the response being measured. A higher IC50 goes with lower potency.

≈ marks a conversion by molar mass, not a printed value. Calls of active or inactive are those of the source.

Data set [1] can be described thus: Drug level in Clostridium difficile infected golden syrian hamster cecum at 20 mg/kg, po qd administered for 5 days measured at 3 hrs post dose. Further details: dose 20 mg/kg, route oral. In kind it is ADME, organism-based, Mesocricetus auratus, Caecum. The following applies: read-out: Drug uptake. In short, it runs like this: (§1)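 C. difficile-infected hamsters received 20 mg/kg orally (0.6 mL at 3.3 mg/mL) once daily for 5 days. At 1 and 3 h after the fifth dose, 3 animals per time point were sampled: plasma (K2-EDTA, cardiac puncture) and cecal contents. Cecal contents were homogenized in PBS/25% acetonitrile (final 1:25 dilution). Samples were protein-precipitated with acetonitrile containing glyburide internal standard.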

Data set [2] relates to Enterococcus faecalis. Kind of data set: Antibacterial activity against Enterococcus faecalis ATCC 29212 by broth microdilution method. In kind it is functional. Summed up:
(§2)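 Broth microdilution MICs were run per CLSI M07-A8 (2009). The strain panel included C. difficile ATCC 43255, E. faecalis ATCC 29212 and S. pyogenes ATCC BAA-595.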

Data set [3] can be described thus: Binding affinity to Escherichia coli GDPNP-labelled EF-Tu by surface plasmon resonance analysis.
Data set [4] can be described thus: Oral bioavailability in Sprague-Dawley rat. Format: ADME, organism-based. Conditions: in vivo. Summed up: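 Male Sprague–Dawley rats (220–270 g, N = 2 or 3) were used, including iv dosing. Rats were fasted overnight and for 8 h post-dose. Plasma (K2-EDTA) was protein-precipitated with acetonitrile containing glyburide internal standard and analysed by LC–MS/MS (C18, formic acid water/acetonitrile gradient).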

For data set [5], the system named is Staphylococcus aureus. In words: Antibacterial activity against Staphylococcus aureus A4.018 by broth microdilution method. Format: functional. For orientation: In broth dilution the organism is exposed to a series of concentrations in liquid medium.
Data set [6] relates to Enterococcus faecium. In words: Antibacterial activity against Enterococcus faecium 7130724 by broth microdilution method. Format: functional.
A short description of data set [7]: Plasma concentration in Clostridium difficile infected golden syrian hamster at 20 mg/kg, po qd administered for 5 days measured at 1 hr post dose. Format: ADME, organism-based, Mesocricetus auratus. Also on record: dose 20 mg/kg, route oral. The following applies: golden Syrian, plasma. In short, it runs like this: as §1
For data set [8], the system named is Staphylococcus aureus. Kind of data set: Antibacterial activity against Staphylococcus aureus ATCC 49951 infected in CD1 mouse assessed as mouse survival up to 5 days. In kind it is functional. The following applies: ATCC 49951, 120 h. Summed up:
(§3)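 Female CD1 mice (21–25 g) were infected ip with 1 × 10^8 CFU/mouse, 10–100× the minimal lethal dose. E. faecalis NB04025 was given in 50% rat fecal extract and S. aureus ATCC 49951 in 0.9% NaCl. Compound was given by iv tail-vein bolus at 1 and 5 h post-inoculation, at several dose levels (6 mice/group). ED50 with 95% CI was derived by probit analysis of day-5 survival.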

A short description of data set [9]: Antibacterial activity against Clostridium difficile ATCC 43255 infected in golden syrian hamster assessed as survival rate at 2 mg/kg, po qd administered days 1 to 5 measured on days 6 to 21. In kind it is functional. Conditions: Clostridioides difficile. Summed up: (§4)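 Golden Syrian hamsters got clindamycin 10 mg/kg sc on day −1. On day 0 they were gavaged with ~7.5 × 10^6 CFU C. difficile ATCC 43255 (0.75 mL). From 24 h post-infection they were dosed orally once daily for up to 5 days (8/dose), in a NaOH/PEG-400/2.5% Cremophor EL solution diluted in pH 7.4 PBS. Vehicle controls were included, and animals were observed twice daily through day 21.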

A short description of data set [10]: Antibacterial activity against Clostridium difficile ATCC 43255 by broth microdilution method. In kind it is functional. The following applies: Clostridioides difficile. Summed up:
as §2

The nature of data set [11]: Antibacterial activity against Clostridium difficile ATCC 43255 infected in golden syrian hamster assessed as survival rate at 20 mg/kg, po qd administered days 1 to 5 measured on days 6 to 21. In kind it is functional. The following applies: Clostridioides difficile. In short, it runs like this:
as §4

Data set [12] relates to Enterococcus faecalis. Kind of data set: Antibacterial activity against Enterococcus faecalis NB04025 infected in CD1 mouse assessed as mouse survival up to 5 days. The following applies: NB04025, 120 h. Format: functional. Summed up: as §3
For data set [13], the system named is Streptococcus pyogenes. In words: Antibacterial activity against Streptococcus pyogenes ATCC BAA-595 by broth microdilution method. In kind it is functional. Summed up:
as §2

The subject of data set [14] is Clostridium difficile ATCC 43255. In words: Antibacterial activity against Clostridium difficile ATCC 43255 infected in golden syrian hamster assessed as decrease in toxin level in cecum after 21 days by ELISA. In kind it is functional. Conditions: Caecum. Summed up: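 In the clindamycin-pretreated, C. difficile-infected hamster model, oral compound was given once daily on days 1–5. Surviving animals were euthanized at study end (day 21). Cecal homogenates were assayed for C. difficile toxins A and B by Tox A/B II ELISA per kit directions.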
(An ELISA detects its analyte on a solid surface through an enzyme-linked reagent.)

The subject of data set [15] is Escherichia coli. Kind of data set: Inhibition of protein synthesis in Escherichia coli S30 extract at 2 uM after 75 mins by luciferase based luminescence assay relative to GE2270A. Format: functional.
Data set [16] in a line: Plasma concentration in Clostridium difficile infected golden syrian hamster at 20 mg/kg, po qd administered for 5 days measured at 3 hrs post dose. Format: ADME, organism-based, Mesocricetus auratus. Also on record: dose 20 mg/kg, route oral. Conditions: golden Syrian, plasma. Summed up:
as §1

A short description of data set [17]: Drug level in Clostridium difficile infected golden syrian hamster cecum at 20 mg/kg, po qd administered for 5 days measured at 1 hr post dose. The following applies: read-out: Drug uptake. In kind it is ADME, organism-based, Mesocricetus auratus, Caecum. Also on record: dose 20 mg/kg, route oral. Summed up: as §1
Data set [18] is described as follows: Antibacterial activity against Clostridium difficile ATCC 43255 infected in golden syrian hamster assessed as survival rate at 0.2 mg/kg, po qd administered days 1 to 5 measured on days 6 to 21. In kind it is functional. The following applies: Clostridioides difficile. In short, it runs like this: as §4
Data set [19] concerns Escherichia coli. In words: Inhibition of protein synthesis in Escherichia coli S30 extract after 75 mins by luciferase based luminescence assay relative to GE2270A. Format: functional, organism-based.

`CNC(=O)C[C@@H]1NC(=O)c2csc(n2)-c2ccc(-c3nc(N(CCCCC(=O)O)C(=O)O[C@H]4CC[C@H](C(=O)O)CC4)cs3)nc2-c2csc(n2)-c2csc(n2)[C@H]([C@@H](O)c2ccccc2)NC(=O)CNC(=O)c2nc(sc2COC)[C@H](C(C)C)NC(=O)c2nc1sc2C` [LFF-571]: the concentration at 3 h in data set [1] turned out to be 208 µM; in data set [16] it was 0.0052 µM. For the same compound, the minimal inhibitory concentration (MIC) was less than 0.06 µg/mL in [2]; 0.125 µg/mL (≈ 0.0915 µM) in [5]; less than 0.06 µg/mL in data set [6]; 0.03 µg/mL (≈ 0.022 µM) in [10]; 1 µg/mL (≈ 0.732 µM) in data set [13]. This compound returned a dissociation constant Kd in data set [3] of 6 nM. This compound had a bioavailability in data set [4] of less than 0.1%. Also, the concentration at 1 h in data set [7] is 0.0448 µM; in [17] it was 61 µM. In addition, the values for the ED50 in [8] and in [12] were 6.9 mg/kg and 2.2 mg/kg, respectively. The survival at 2 mg/kg in data set [9] is 100%. Further, the survival at 20 mg/kg in data set [11] was found to be 100%. In addition, in [14], the outcome was Active. This compound also displayed an inhibition at 2 µM in data set [15] of 67%. In addition, the survival at 0.2 mg/kg in data set [18] is 0%.

In the case of `CNC(=O)C[C@@H]1NC(=O)c2csc(n2)-c2ccc(-c3nc(C4=N[C@H](C(=O)N5CCC[C@H]5C(N)=O)CO4)cs3)nc2-c2csc(n2)-c2csc(n2)[C@H]([C@@H](O)c2ccccc2)NC(=O)CNC(=O)c2nc(sc2COC)[C@H](C(C)C)NC(=O)c2nc1sc2C`, the MIC was determined as 0.5 µg/mL (≈ 0.387 µM) in data set [2]; 0.25 µg/mL (≈ 0.194 µM) in [5]; 0.25 µg/mL (≈ 0.194 µM) in data set [6]; 0.015 µg/mL (≈ 0.0116 µM) in [10]; 1 µg/mL (≈ 0.775 µM) in [13]. In data set [3], the Kd was determined as 3 nM. Also, the IC50 in data set [19] amounted to 2000 nM. Further, the inhibition at 2 µM in data set [15] was 30%.
